M18AAP inhibitor: PfM18AAP enzyme inhibition | recombinant PfM18AAP, H-Glu-NHMec fluorogenic cleavage | inhibition, % at 7.35 µM | 290,000 tested, 1.2% active | AID 1822;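 active = inhibition above the campaign mean inhibition over all tested compounds plus 3 SD, cut at about 28% in these data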
FXN GAA850 act: frataxin GAA850 promoter activation; HEK293 lucGAA850 FXN promoter luciferase reporter, 24 h; percent of 10 µM SAHA response; activation, % at 6 µM; 360,000 tested, 0.56% active; AID 540364;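 active = activation above the average of all compounds screened plus 3 SD, cutoff fixed separately per campaign, cut at about 7.5% in these data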
HDAC3 inh: inhibitors of human histone deacetylase 3. recombinant HDAC3, fluorogenic peptide/trypsin coupled, fluorescence. inhibition, % at 8.3 µM. 320,000 tested, 0.15% active; in the data active = inhibition above about 26%, passing the limit was not always enough; inconclusive = no clear call, values can overlap the other calls
Target sequence (O15379 whole entry, looked up): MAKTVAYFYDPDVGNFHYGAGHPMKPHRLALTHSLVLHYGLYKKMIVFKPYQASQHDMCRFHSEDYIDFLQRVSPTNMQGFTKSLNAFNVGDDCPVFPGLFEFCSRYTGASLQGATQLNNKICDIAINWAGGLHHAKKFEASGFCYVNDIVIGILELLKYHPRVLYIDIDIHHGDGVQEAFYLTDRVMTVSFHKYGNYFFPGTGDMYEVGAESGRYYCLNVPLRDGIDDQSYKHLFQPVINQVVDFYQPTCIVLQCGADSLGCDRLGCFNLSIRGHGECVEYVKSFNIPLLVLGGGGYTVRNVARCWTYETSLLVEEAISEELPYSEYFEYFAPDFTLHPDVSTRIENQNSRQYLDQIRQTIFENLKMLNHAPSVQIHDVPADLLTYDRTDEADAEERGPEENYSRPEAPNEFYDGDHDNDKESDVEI
Fh CTSL1 inh: cathepsin L1 inhibition, PFM18AAP counter-screen. inhibition, % at 5.96 µM. recombinant F. hepatica cathepsin L1, Z-Leu-Arg-MCA fluorescence. 300,000 tested, 0.49% active;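 active = inhibition above the mean of all tested compounds plus 3 SD, set per screening campaign, cut at about 17% in these data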
SENP1 inh: SENP1 (human) catalytic domain inhibition; recombinant SENP1 catalytic domain, CyPet-SUMO1-YPet FRET cleavage; inhibition, % at 10 µM; 360,000 tested, 0.21% active; AID 624204;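 active = inhibition at least 30% at 10 µM, raw YFP signal under a set limit, fluorescence ratio 0.5 to 1.5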
Target sequence (Q9P0U3 419-644 limits assumed): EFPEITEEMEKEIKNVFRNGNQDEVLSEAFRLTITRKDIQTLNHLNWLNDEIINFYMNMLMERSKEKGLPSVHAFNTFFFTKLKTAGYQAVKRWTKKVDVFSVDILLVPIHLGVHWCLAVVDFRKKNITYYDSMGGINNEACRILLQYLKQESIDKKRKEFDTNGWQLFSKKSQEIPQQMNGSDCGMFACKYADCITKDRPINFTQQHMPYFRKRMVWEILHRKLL
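material = recombinant human SENP1 catalytic domain, His6-tagged | quantity = 20 pM enzyme | reagent = 25 nM SUMO1 FRET substrate | compound dosing = 10 µM single point, 0.5% DMSO | timing = 50 min enzyme reaction, room temperature, light-protected | detection = FRET, CFP and YFP emission | control set = no-enzyme low, enzyme-DMSO high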
AHR act: activators of human aryl hydrocarbon receptor. AHR-responsive luciferase reporter cells, luminescence. 320,000 tested, 2.5% active. activation, % at 5 µM. AID 2796. P35869; in the data active = activation above about 47%
Of the large screens only hits and unclear results are named; the others gave an inactive call. In the library only some 4.2% were active in any assay of this set; here they are far more common.

CC1=NN(c2ccccc2)C(=O)C1N=Nc1ccc(S(N)(=O)=O)cc1 (stereo unspecified)	Fh CTSL1 inh 19
COc1ccc(Cn2cc(CN3CC(N4CCSCC4)CS3(=O)=O)nn2)cc1 (stereo unspecified)	none (no result: M18AAP inhibitor, FXN GAA850 act, HDAC3 inh, Fh CTSL1 inh, AHR act)
CCCC(C)c1nnc(NC(=O)COc2ccc3c(c2)OCO3)s1 (stereo unspecified)	AHR act 53.0
O=c1[nH]c(S)c(/C=C2\C=Nc3ccccc32)s1	AHR act 57.0
Cc1cc(C)c(NC(=O)COC(=O)c2ccc([N+](=O)[O-])s2)c(C)c1	none
NC(=Nc1c([N+](=O)[O-])cnc2ccccc12)N1CCOCC1	none (no result: M18AAP inhibitor, FXN GAA850 act, HDAC3 inh, Fh CTSL1 inh, AHR act)
O=C([O-])c1cc(-c2ccccc2)cc(-c2ccccc2)[n+]1CCc1ccc(Cl)cc1	none (no result: M18AAP inhibitor, HDAC3 inh, Fh CTSL1 inh, AHR act)
CCOc1ccc2[nH]c3c(N4CCN(C(=O)c5ccco5)CC4)ncnc3c2c1	none (no result: HDAC3 inh)
CCN1C(=O)/C(=C/C=C2/Sc3ccc4ccccc4c3N2CCO)SC1=S	M18AAP inhibitor 50
CSc1nsc(SCC(=O)Nc2ccc(Br)cn2)n1	AHR act 48
O=C(COC(=O)c1ccc([N+](=O)[O-])s1)NC(=O)NCc1ccccc1	Fh CTSL1 inh 18.0
Cc1ccc(NC(=O)COC(=O)c2ccc([N+](=O)[O-])s2)c(C)c1	Fh CTSL1 inh 28
Cc1ccc(C(=O)NCC(=O)OCC(=O)N(CC(C)C)c2c(N)n(Cc3ccccc3)c(=O)[nH]c2=O)s1	none (no result: M18AAP inhibitor, HDAC3 inh, Fh CTSL1 inh, AHR act)
COc1ccc2sc(-c3ccccc3OC)c(-c3ccc(SC)cc3)c2c1	none (no result: M18AAP inhibitor, FXN GAA850 act, HDAC3 inh, Fh CTSL1 inh, AHR act)
CC1(Cc2ccccc2OC(F)(F)F)C(=O)Nc2ccc(S(=O)(=O)NC3CCCCC3)cc21 (stereo unspecified)	none (no result: M18AAP inhibitor, HDAC3 inh, Fh CTSL1 inh, AHR act)
CN(C)c1oc(/C=C/c2ccccc2)nc1C#N	AHR act 50
O=C(COc1ccc2c(c1)OCO2)NC12CC3CC(CC(C3)C1)C2	AHR act 54.5
O=C(CCNC(=O)c1ccc([N+](=O)[O-])cc1)Nc1cc(C(F)(F)F)ccc1N1CCOCC1	none (no result: M18AAP inhibitor, HDAC3 inh, Fh CTSL1 inh, AHR act)
CN(Cc1ccc(Cl)cc1Cl)C(=O)c1cc(=O)c2ccccc2o1	none
O=C1/C(=C\Nc2ccc(Cl)cc2)CCN1c1ncccn1	AHR act 52
CC(C)CC1C(=O)N(Cc2cn(CC3CCCCC3)nn2)CCS(=O)(=O)N1Cc1ccc(-c2cccc(C#N)c2)cc1 (stereo unspecified)	none (no result: M18AAP inhibitor, HDAC3 inh, Fh CTSL1 inh, AHR act)
C=CCc1c(C)nc2cc(-c3ccc(C)cc3)[nH]n2c1=O	AHR act 50
CCOC(=O)c1c(C)nc(-c2ccccc2)nc1NC(=O)CC	AHR act 47
CCOC(=O)C1(C)CCN1C(=O)c1ccccc1OC(F)(F)F (stereo unspecified)	none (no result: M18AAP inhibitor, HDAC3 inh, Fh CTSL1 inh, AHR act)
CCCN(C)C[C@@H]1Oc2ncc(Br)cc2C(=O)N([C@@H](C)CO)C[C@H]1C	none (no result: M18AAP inhibitor, HDAC3 inh, Fh CTSL1 inh, AHR act)
O=C(/C=C/c1ccc([N+](=O)[O-])cc1)c1ccco1	none
CCN(c1ccccc1)S(=O)(=O)c1ccc(C(=O)N2CCN(c3ccccc3)CC2)cc1	none (no result: M18AAP inhibitor, Fh CTSL1 inh)
CCCC(=O)N/C(N)=N/c1nc(C)c2ccccc2n1	AHR act 59.7
COC(=O)/C(C#N)=C/c1c(N2CCN(c3ccc(OC)cc3)CC2)nc2c(C)cccn2c1=O	none
c1ccc(N=NC2=NN(c3ccccc3)CS2)cc1	none (no result: M18AAP inhibitor, HDAC3 inh, Fh CTSL1 inh, AHR act)
COC(=O)c1ccc(Cn2c(O)c(N=NC(N)=S)c3ccccc32)o1	HDAC3 inh 39
Oc1cccc(Nc2nc(NCC3CCCO3)c3ccccc3n2)c1 (stereo unspecified)	AHR act 79
Cn1c(=O)c2c(SCc3cccnc3)nc(C3CC3)nc2n(C)c1=O	AHR act 74.5
Cc1nn(-c2ccc(Cl)cc2)c(=O)c2c(C)noc12	AHR act 78
OCCNc1nc(Nc2ccc(Br)cc2)nc2ccccc12	none (no result: FXN GAA850 act, SENP1 inh)
CCCn1c(=N)c(C(=O)NC2CCCC2)cc2c(=O)n3cccc(C)c3nc21	AHR act 57
COc1ccc(C(=S)N2CCOCC2)cc1OS(=O)(=O)c1ccc(Br)cc1	none
O=C(Nc1ccccc1C(=O)NCCc1ccccc1)c1cnccn1	AHR act 61
CC(NC(=O)c1ccccc1SCC(=O)N1CCCC1)c1ccc(F)cc1 (stereo unspecified)	none
Nn1c(SCC(=O)Nc2ccccc2Br)nnc1-c1ccco1	none
O=C(CSc1nc2ccccc2o1)c1cc2ccccc2oc1=O	none
Nc1cc(-c2ccc(Br)cc2)nn1Cc1ccccc1	none (no result: HDAC3 inh, Fh CTSL1 inh, AHR act)
CN1CCN(C2CN(CCc3ccccc3)S(=O)(=O)C2)CC1 (stereo unspecified)	none (no result: M18AAP inhibitor, FXN GAA850 act, HDAC3 inh, Fh CTSL1 inh, AHR act)
COc1cc(NC(=O)c2cccc(Cl)c2)c(OC)cc1NC(=O)CN1CCOCC1	AHR act 63
CCCn1c(NC(=O)c2ccccc2)nc2ccccc21	none
COc1ccc(-c2nc3c(Cl)cc(C(F)(F)F)cn3c2Cc2ccsc2)cc1OC	none (no result: M18AAP inhibitor, FXN GAA850 act, HDAC3 inh, Fh CTSL1 inh, AHR act)
O=C(/C=C/c1ccco1)NC(=S)Nc1ccc(O)c(-c2nc3ccccc3s2)c1	AHR act 80.4
O=C(CSc1nnc(-c2ccco2)c(-c2ccco2)n1)Nc1ccccc1	M18AAP inhibitor 32
Cc1ccc(-c2csc3nc[nH]c(=O)c23)cc1	none
CNc1ccc(-c2cc(OC)ccc2OC)cn1	none (no result: M18AAP inhibitor, HDAC3 inh, Fh CTSL1 inh, AHR act)
O=C(NNc1ccc([N+](=O)[O-])cc1[N+](=O)[O-])C1C2CCCCC21 (stereo unspecified)	none
Cn1nc(-c2ccc(Cl)cc2)nc2c(=O)n(C)c(=O)nc1-2	Fh CTSL1 inh 113.4 (no result: FXN GAA850 act, SENP1 inh)
O=C(N/N=C/c1ccncc1)c1cccc(S(=O)(=O)Nc2ccc(Cl)cc2)c1	M18AAP inhibitor 33
COc1ccc(NC(=O)CSc2nnc(-c3ccco3)c(-c3ccco3)n2)cc1OC	M18AAP inhibitor 31
N#Cc1cccn1-c1nccc(-c2cccs2)n1	AHR act 65.1
Cc1ccccc1-c1nnn(C/C(N)=N/O)n1	none
C=CCc1c(C)nc(SC)nc1Nc1ccc(C(=O)O)cc1	none
COc1ccc(OC)c(/C=N/NC(=O)CCCC(=O)Nc2cccc(Br)c2)c1	AHR act 70
O=[N+]([O-])c1ccc(C2=NN(CCO)C(=Nc3ccc(OC(F)(F)F)cc3)SC2)cc1	HDAC3 inh inconclusive
CC(=O)Nc1cc(-c2cccc(C(=O)NCCO)c2)cn2c(-c3ccc(F)c(Cl)c3)cnc12	none (no result: M18AAP inhibitor, HDAC3 inh, Fh CTSL1 inh, AHR act)
CCCCCCN1C[C@H](O)[C@@H](n2cc(-c3ccc(F)cc3)nn2)C[C@@H]1c1ccc(C)cc1	none (no result: M18AAP inhibitor, HDAC3 inh, Fh CTSL1 inh, AHR act)
C=CCn1cccc(C(=O)Nc2ccc(Cl)cc2)c1=O	AHR act 51
Oc1nc(Nc2ccc(F)cc2)sc1/C=C1\C=Nc2ccccc21	AHR act 122
O=C(CSc1nccc(=O)[nH]1)N1N=C2/C(=C/c3ccco3)CCCC2C1c1ccco1 (stereo unspecified)	Fh CTSL1 inh 17

Source: PubChem (several laboratories)
